Test results taken from ChEMBL document CHEMBL4689842, “EUbOPEN Chemogenomics Library wave 1” (2021).

Test system: U2OS
Experiment: Multiplex assay against U2OS
Type: toxicity, cell-based
Conditions: human
How it was run: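 Imaging took place on a CQ1 microscope at 37°C and 5% CO2 once compound had been added to live cells stained at seeding with Hoechst33342, BioTracker Green Microtubule Cytoskeleton Dye, MitoTracker Red and Annexin V Alexa Fluor 680. CellPathfinder machine-learning gating classed cells as Hoechst high-intensity objects or normal cells, classed normal cells as having healthy, pyknosed or fragmented nuclei, and classed pyknosed cells as mitotic or apoptotic. Tubulin, mitochondrial-mass and membrane-permeability phenotypes are per cents of the healthy-nucleus cells.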

[1] = 12 h, 1 µM, compound concentration 1 uM, replicate 1
[2] = 12 h, 1 µM, compound concentration 1 uM, replicate 2
[3] = 12 h, 10 µM, compound concentration 10 uM, replicate 1
[4] = 12 h, 10 µM, compound concentration 10 uM, replicate 2
[5] = 24 h, 1 µM, compound concentration 1 uM, replicate 1
[6] = 24 h, 1 µM, compound concentration 1 uM, replicate 2
[7] = 24 h, 10 µM, compound concentration 10 uM, replicate 1
[8] = 24 h, 10 µM, compound concentration 10 uM, replicate 2
[9] = 48 h, 1 µM, compound concentration 1 uM, replicate 1
[10] = 48 h, 1 µM, compound concentration 1 uM, replicate 2
[11] = 48 h, 10 µM, compound concentration 10 uM, replicate 1
[12] = 48 h, 10 µM, compound concentration 10 uM, replicate 2

In the case of Cc1cn(-c2cc(NC(=O)c3ccc(C)c(Nc4nccc(-c5cccnc5)n4)c3)cc(C(F)(F)F)c2)cn1 [NILOTINIB], the “Population Apoptotic (%)” value [1] is reported as 46%, the “Population Fragmented Nuclei (%)” value [1] is reported as 14% and the “Population Healthy Nuclei (%)” value [1] is reported as 69%. For the same molecule, the “Population Hoechst High Intensity Objects (%)” value [1] was 8%, the “Population Membrane Permeable-Phenotype (%)” value [1] was 10% and the “Population Mitochondria Different-Phenotype (%)” value [1] was 77%. For the same molecule, the “Population Mitotic Cells (%)” value [1] was 53%, the “Population Normal (%)” value [1] was 91% and the “Population Pyknosed Nuclei (%)” value [1] was 16%. The “Population Tubulin-Different-Phenotype (%)” value [1] was 94%, the “Total Cell Count” value [1] was 134 and the “Population Apoptotic (%)” value [2] was 25%. For the same molecule, the “Population Fragmented Nuclei (%)” value [2] was 1%, the “Population Healthy Nuclei (%)” value [2] was 86% and the “Population Membrane Permeable-Phenotype (%)” value [2] was 1%. The “Population Mitochondria Different-Phenotype (%)” value [2] was 18%, the “Population Mitotic Cells (%)” value [2] was 75% and the “Population Pyknosed Nuclei (%)” value [2] was 11%. For the same molecule, the “Population Tubulin-Different-Phenotype (%)” value [2] was 10%, the “Total Cell Count” value [2] was 66 and the “Population Apoptotic (%)” value [3] was 86%. The “Population Fragmented Nuclei (%)” value [3] was 45%, the “Population Healthy Nuclei (%)” value [3] was 20% and the “Population Hoechst High Intensity Objects (%)” value [3] was 49%. For the same molecule, the “Population Membrane Permeable-Phenotype (%)” value [3] was 30%, the “Population Mitochondria Different-Phenotype (%)” value [3] was 89% and the “Population Mitotic Cells (%)” value [3] was 13%. For the same molecule, the “Population Normal (%)” value [3] was 50%, the “Population Pyknosed Nuclei (%)” value [3] was 33% and the “Population Tubulin-Different-Phenotype (%)” value [3] was 93%. The “Total Cell Count” value [3] was 185, the “Population Apoptotic (%)” value [4] was 33% and the “Population Fragmented Nuclei (%)” value [4] was 18%. The “Population Healthy Nuclei (%)” value [4] was 72%, the “Population Hoechst High Intensity Objects (%)” value [4] was 7% and the “Population Membrane Permeable-Phenotype (%)” value [4] was 4%. The “Population Mitochondria Different-Phenotype (%)” value [4] was 61%, the “Population Mitotic Cells (%)” value [4] was 66% and the “Population Normal (%)” value [4] was 92%. For the same molecule, the “Population Pyknosed Nuclei (%)” value [4] was 9%, the “Population Tubulin-Different-Phenotype (%)” value [4] was 63% and the “Total Cell Count” value [4] was 73. The “Population Apoptotic (%)” value [5] was 55%, the “Population Fragmented Nuclei (%)” value [5] was 12% and the “Population Healthy Nuclei (%)” value [5] was 66%. For the same molecule, the “Population Hoechst High Intensity Objects (%)” value [5] was 6%, the “Population Membrane Permeable-Phenotype (%)” value [5] was 14% and the “Population Mitochondria Different-Phenotype (%)” value [5] was 73%. For the same molecule, the “Population Mitotic Cells (%)” value [5] was 44%, the “Population Normal (%)” value [5] was 93% and the “Population Pyknosed Nuclei (%)” value [5] was 20%. The “Population Tubulin-Different-Phenotype (%)” value [5] was 92%, the “Total Cell Count” value [5] was 135 and the “Population Apoptotic (%)” value [6] was 40%. The “Population Fragmented Nuclei (%)” value [6] was 14%, the “Population Healthy Nuclei (%)” value [6] was 79% and the “Population Hoechst High Intensity Objects (%)” value [6] was 5%. For the same molecule, the “Population Membrane Permeable-Phenotype (%)” value [6] was 2%, the “Population Mitochondria Different-Phenotype (%)” value [6] was 20% and the “Population Mitotic Cells (%)” value [6] was 60%. For the same molecule, the “Population Normal (%)” value [6] was 94%, the “Population Pyknosed Nuclei (%)” value [6] was 5% and the “Population Tubulin-Different-Phenotype (%)” value [6] was 12%. The “Total Cell Count” value [6] was 67, the “Population Apoptotic (%)” value [7] was 85% and the “Population Fragmented Nuclei (%)” value [7] was 60%. The “Population Healthy Nuclei (%)” value [7] was 16%, the “Population Hoechst High Intensity Objects (%)” value [7] was 60% and the “Population Membrane Permeable-Phenotype (%)” value [7] was 29%. The “Population Mitochondria Different-Phenotype (%)” value [7] was 71%, the “Population Mitotic Cells (%)” value [7] was 14% and the “Population Normal (%)” value [7] was 39%. For the same molecule, the “Population Pyknosed Nuclei (%)” value [7] was 23%, the “Population Tubulin-Different-Phenotype (%)” value [7] was 78% and the “Total Cell Count” value [7] was 184. The “Population Apoptotic (%)” value [8] was 0%, the “Population Fragmented Nuclei (%)” value [8] was 12% and the “Population Healthy Nuclei (%)” value [8] was 83%. For the same molecule, the “Population Hoechst High Intensity Objects (%)” value [8] was 2%, the “Population Membrane Permeable-Phenotype (%)” value [8] was 1% and the “Population Mitochondria Different-Phenotype (%)” value [8] was 42%. For the same molecule, the “Population Mitotic Cells (%)” value [8] was 100%, the “Population Normal (%)” value [8] was 97% and the “Population Pyknosed Nuclei (%)” value [8] was 4%. The “Population Tubulin-Different-Phenotype (%)” value [8] was 30%, the “Total Cell Count” value [8] was 93 and the “Population Apoptotic (%)” value [9] was 65%. For the same molecule, the “Population Fragmented Nuclei (%)” value [9] was 14%, the “Population Healthy Nuclei (%)” value [9] was 67% and the “Population Hoechst High Intensity Objects (%)” value [9] was 3%. For the same molecule, the “Population Membrane Permeable-Phenotype (%)” value [9] was 16%, the “Population Mitochondria Different-Phenotype (%)” value [9] was 54% and the “Population Mitotic Cells (%)” value [9] was 34%. For the same molecule, the “Population Normal (%)” value [9] was 96%, the “Population Pyknosed Nuclei (%)” value [9] was 17% and the “Population Tubulin-Different-Phenotype (%)” value [9] was 80%. The “Total Cell Count” value [9] was 127, the “Population Apoptotic (%)” value [10] was 25% and the “Population Fragmented Nuclei (%)” value [10] was 4%. The “Population Healthy Nuclei (%)” value [10] was 92%, the “Population Hoechst High Intensity Objects (%)” value [10] was 5% and the “Population Membrane Permeable-Phenotype (%)” value [10] was 6%. The “Population Mitochondria Different-Phenotype (%)” value [10] was 18%, the “Population Mitotic Cells (%)” value [10] was 75% and the “Population Normal (%)” value [10] was 94%. The “Population Pyknosed Nuclei (%)” value [10] was 3%, the “Population Tubulin-Different-Phenotype (%)” value [10] was 24% and the “Total Cell Count” value [10] was 64. For the same molecule, the “Population Apoptotic (%)” value [11] was 85%, the “Population Fragmented Nuclei (%)” value [11] was 69% and the “Population Healthy Nuclei (%)” value [11] was 10%. For the same molecule, the “Population Hoechst High Intensity Objects (%)” value [11] was 61%, the “Population Membrane Permeable-Phenotype (%)” value [11] was 24% and the “Population Mitochondria Different-Phenotype (%)” value [11] was 33%. For the same molecule, the “Population Mitotic Cells (%)” value [11] was 15%, the “Population Normal (%)” value [11] was 38% and the “Population Pyknosed Nuclei (%)” value [11] was 19%. For the same molecule, the “Population Tubulin-Different-Phenotype (%)” value [11] was 40%, the “Total Cell Count” value [11] was 245 and the “Population Apoptotic (%)” value [12] was 11%. For the same molecule, the “Population Fragmented Nuclei (%)” value [12] was 15%, the “Population Healthy Nuclei (%)” value [12] was 75% and the “Population Hoechst High Intensity Objects (%)” value [12] was 4%. The “Population Membrane Permeable-Phenotype (%)” value [12] was 8%, the “Population Mitochondria Different-Phenotype (%)” value [12] was 20% and the “Population Mitotic Cells (%)” value [12] was 88%. The “Population Normal (%)” value [12] was 95%, the “Population Pyknosed Nuclei (%)” value [12] was 9% and the “Population Tubulin-Different-Phenotype (%)” value [12] was 25%. For the same molecule, the “Total Cell Count” value [12] was 132.
